Legend:
[1] = biological target: Wee1-like protein kinase 2 (Homo sapiens) (UniProt P0C1S8); assay: Inhibition of WEE2 at 3 uM
[2] = biological target: Platelet-derived growth factor receptor beta (Homo sapiens) (UniProt P09619); assay: Inhibition of PDGFRB at 3 uM
[3] = biological target: Serine/threonine-protein kinase STK11 (Homo sapiens) (UniProt Q15831); assay: Inhibition of LKB1 at 3 uM
[4] = biological target: Serine/threonine-protein kinase LATS1 (Homo sapiens) (UniProt O95835); assay: Inhibition of LATS1 at 3 uM
Sequence of Serine/threonine-protein kinase LATS1 (Homo sapiens) (O95835 whole entry): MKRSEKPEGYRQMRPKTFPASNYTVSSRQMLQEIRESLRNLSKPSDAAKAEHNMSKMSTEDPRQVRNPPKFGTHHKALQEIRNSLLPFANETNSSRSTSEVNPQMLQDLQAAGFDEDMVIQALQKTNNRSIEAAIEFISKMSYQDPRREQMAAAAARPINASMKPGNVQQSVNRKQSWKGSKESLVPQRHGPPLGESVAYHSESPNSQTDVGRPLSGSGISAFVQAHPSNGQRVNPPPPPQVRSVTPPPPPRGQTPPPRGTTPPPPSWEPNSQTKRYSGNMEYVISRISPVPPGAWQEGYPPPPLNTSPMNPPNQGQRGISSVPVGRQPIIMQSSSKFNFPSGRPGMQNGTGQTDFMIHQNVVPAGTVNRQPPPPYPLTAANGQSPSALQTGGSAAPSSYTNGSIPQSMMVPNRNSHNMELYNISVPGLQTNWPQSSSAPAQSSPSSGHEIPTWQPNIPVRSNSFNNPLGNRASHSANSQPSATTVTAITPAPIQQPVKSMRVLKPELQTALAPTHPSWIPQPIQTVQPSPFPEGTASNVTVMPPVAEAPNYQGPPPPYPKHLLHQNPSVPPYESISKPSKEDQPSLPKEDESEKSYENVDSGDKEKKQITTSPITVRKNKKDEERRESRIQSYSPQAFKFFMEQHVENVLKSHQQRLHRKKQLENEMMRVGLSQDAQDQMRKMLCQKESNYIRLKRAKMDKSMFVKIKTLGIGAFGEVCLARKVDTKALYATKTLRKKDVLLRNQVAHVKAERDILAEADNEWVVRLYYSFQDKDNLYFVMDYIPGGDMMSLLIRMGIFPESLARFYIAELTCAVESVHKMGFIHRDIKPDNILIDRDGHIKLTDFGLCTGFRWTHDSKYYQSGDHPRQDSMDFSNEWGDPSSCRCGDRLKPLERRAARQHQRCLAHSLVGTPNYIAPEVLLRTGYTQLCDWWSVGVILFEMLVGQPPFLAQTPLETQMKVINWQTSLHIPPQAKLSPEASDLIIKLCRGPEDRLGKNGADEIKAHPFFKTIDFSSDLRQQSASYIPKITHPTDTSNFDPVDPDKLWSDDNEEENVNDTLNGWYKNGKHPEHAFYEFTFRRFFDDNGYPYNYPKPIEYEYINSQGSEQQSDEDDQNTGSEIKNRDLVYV

[5] = biological target: Aurora kinase A (Homo sapiens) (UniProt O14965); assay: Inhibition of AURKA at 3 uM
Sequence of Aurora kinase A (Homo sapiens) (O14965 whole entry): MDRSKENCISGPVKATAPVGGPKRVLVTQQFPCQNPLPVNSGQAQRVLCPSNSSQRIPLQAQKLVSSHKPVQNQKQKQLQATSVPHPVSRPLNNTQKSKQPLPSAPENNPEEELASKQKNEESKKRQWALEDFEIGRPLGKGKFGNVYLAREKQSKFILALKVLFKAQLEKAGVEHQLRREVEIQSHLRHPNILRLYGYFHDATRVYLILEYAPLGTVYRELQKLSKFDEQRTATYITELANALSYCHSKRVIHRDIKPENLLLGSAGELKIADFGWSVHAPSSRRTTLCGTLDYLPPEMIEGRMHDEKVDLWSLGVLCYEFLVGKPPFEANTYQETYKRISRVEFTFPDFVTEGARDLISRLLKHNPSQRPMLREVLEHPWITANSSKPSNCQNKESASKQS

[6] = biological target: Serine/threonine-protein kinase PAK 1 (Homo sapiens) (UniProt Q13153); assay: Inhibition of PAK1 at 3 uM
Sequence of Serine/threonine-protein kinase PAK 1 (Homo sapiens) (Q13153 whole entry): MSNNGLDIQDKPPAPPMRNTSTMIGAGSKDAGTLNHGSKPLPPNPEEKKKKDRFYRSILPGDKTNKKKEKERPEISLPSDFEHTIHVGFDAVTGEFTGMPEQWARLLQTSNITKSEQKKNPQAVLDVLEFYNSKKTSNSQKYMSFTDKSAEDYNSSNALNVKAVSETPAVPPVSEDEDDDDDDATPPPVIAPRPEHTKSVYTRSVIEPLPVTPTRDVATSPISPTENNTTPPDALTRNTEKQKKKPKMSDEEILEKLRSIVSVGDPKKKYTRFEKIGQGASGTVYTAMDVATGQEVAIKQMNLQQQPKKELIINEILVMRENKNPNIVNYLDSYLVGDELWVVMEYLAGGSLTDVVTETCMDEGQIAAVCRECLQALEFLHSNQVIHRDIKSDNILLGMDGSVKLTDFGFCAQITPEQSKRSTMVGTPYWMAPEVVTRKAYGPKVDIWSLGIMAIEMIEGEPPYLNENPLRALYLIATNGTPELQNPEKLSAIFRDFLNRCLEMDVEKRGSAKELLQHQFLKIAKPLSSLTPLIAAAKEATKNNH

[7] = biological target: Mitogen-activated protein kinase 1 (Homo sapiens) (UniProt P28482); assay: Inhibition of ERK2 at 3 uM
Summary of the method: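 Single-concentration kinase panel scoring: each value is the percentage of enzyme activity remaining relative to a DMSO-only control. An activity statistically indistinct from DMSO control was scored "no hit".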

[8] = biological target: Aurora kinase B (Homo sapiens) (UniProt Q96GD4); assay: Inhibition of AURKB at 3 uM
Sequence of Aurora kinase B (Homo sapiens) (Q96GD4 whole entry): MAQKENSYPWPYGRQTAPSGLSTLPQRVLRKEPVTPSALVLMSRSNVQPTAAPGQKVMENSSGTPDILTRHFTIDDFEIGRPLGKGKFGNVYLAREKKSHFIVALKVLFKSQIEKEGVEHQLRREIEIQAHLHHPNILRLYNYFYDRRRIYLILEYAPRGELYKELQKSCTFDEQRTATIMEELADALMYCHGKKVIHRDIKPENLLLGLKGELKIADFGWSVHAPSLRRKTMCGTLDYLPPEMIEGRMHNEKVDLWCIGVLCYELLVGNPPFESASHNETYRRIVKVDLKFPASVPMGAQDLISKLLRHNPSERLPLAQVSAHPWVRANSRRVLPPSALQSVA

[9] = biological target: Alpha-1A adrenergic receptor (Rattus norvegicus) (UniProt P43140); assay: Inhibition of rat adrenergic alpha1A receptor at 3 uM
[10] = organism: Rattus norvegicus; details: 3 uM
[11] = biological target: Serine/threonine-protein kinase MRCK beta (Homo sapiens) (UniProt Q9Y5S2); assay: Inhibition of MRCKB at 3 uM
[12] = biological target: Cysteinyl leukotriene receptor 1 (Homo sapiens) (UniProt Q9Y271); assay: Inhibition of human CysLT1 receptor at 3 uM
Sequence of Cysteinyl leukotriene receptor 1 (Homo sapiens) (Q9Y271 whole entry): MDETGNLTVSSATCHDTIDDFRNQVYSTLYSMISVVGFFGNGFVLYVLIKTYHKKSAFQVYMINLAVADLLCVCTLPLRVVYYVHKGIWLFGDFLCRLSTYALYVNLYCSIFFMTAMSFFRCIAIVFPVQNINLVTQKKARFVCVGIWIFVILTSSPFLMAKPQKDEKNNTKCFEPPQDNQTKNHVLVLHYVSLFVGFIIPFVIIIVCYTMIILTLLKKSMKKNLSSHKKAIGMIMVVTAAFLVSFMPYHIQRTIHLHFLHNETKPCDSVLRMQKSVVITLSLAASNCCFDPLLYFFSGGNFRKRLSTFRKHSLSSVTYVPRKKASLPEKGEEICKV

[13] = biological target: B1 bradykinin receptor (Homo sapiens) (UniProt P46663); assay: Inhibition of human bradykinin B1 receptor at 3 uM
Summary of the method: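 Counter-screen binding/enzyme panel at single 3 μM, n=2; results as percent inhibition. Species per target as listed (rat NMDA, GABAA sites; human receptors, transporters; rabbit ACE).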

[14] = biological target: Serine/threonine-protein kinase D1 (Homo sapiens) (UniProt Q15139); assay: Inhibition of PRKD1 at 3 uM
[15] = biological target: Neuropeptide Y receptor type 2 (Homo sapiens) (UniProt P49146); assay: Inhibition of human neuropeptide Y Y2 receptor at 3 uM
[16] = biological target: Tyrosine-protein kinase Tec (Homo sapiens) (UniProt P42680); assay: Inhibition of TEC at 3 uM
[17] = biological target: Casein kinase II subunit alpha (Homo sapiens) (UniProt P68400); assay: Inhibition of CSNK2A1 at 3 uM
Sequence of Casein kinase II subunit alpha (Homo sapiens) (P68400 whole entry, looked up): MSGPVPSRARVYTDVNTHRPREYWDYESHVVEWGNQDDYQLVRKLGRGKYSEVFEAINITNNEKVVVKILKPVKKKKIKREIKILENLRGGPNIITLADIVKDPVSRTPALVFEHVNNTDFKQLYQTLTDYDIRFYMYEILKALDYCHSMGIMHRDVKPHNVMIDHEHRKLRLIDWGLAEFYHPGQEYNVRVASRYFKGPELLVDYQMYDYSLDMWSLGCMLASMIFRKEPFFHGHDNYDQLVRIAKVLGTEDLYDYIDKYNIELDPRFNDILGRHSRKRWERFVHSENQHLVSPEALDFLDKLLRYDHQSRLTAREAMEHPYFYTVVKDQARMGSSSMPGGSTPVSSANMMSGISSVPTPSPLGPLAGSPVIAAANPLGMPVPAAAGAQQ

[18] = biological target: AP2-associated protein kinase 1 (Homo sapiens) (UniProt Q2M2I8); assay: Inhibition of AAK1 at 3 uM
[19] = biological target: Mitogen-activated protein kinase 8 (Homo sapiens) (UniProt P45983); assay: Inhibition of JNK1 at 3 uM
[20] = biological target: Tyrosine-protein kinase TXK (Homo sapiens) (UniProt P42681); assay: Inhibition of TXK at 3 uM
Sequence of Tyrosine-protein kinase TXK (Homo sapiens) (P42681 whole entry): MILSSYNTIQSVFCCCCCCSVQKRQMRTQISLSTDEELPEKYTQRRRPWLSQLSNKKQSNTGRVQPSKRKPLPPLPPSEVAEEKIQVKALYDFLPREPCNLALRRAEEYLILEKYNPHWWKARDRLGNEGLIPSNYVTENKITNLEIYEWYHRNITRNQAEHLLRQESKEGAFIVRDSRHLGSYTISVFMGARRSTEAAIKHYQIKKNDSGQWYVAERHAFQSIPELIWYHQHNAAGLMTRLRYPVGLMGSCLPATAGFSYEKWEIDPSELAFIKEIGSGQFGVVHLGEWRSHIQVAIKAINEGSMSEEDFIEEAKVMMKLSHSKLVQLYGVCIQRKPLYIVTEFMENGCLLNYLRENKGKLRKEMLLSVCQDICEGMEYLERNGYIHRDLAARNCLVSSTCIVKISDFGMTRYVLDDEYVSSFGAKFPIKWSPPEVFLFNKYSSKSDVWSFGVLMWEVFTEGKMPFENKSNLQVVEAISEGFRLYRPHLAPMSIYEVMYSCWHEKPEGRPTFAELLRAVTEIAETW

[21] = biological target: Tyrosine-protein kinase Blk (Homo sapiens) (UniProt P51451); assay: Inhibition of BLK at 3 uM
Sequence of Tyrosine-protein kinase Blk (Homo sapiens) (P51451 2-505 limits assumed): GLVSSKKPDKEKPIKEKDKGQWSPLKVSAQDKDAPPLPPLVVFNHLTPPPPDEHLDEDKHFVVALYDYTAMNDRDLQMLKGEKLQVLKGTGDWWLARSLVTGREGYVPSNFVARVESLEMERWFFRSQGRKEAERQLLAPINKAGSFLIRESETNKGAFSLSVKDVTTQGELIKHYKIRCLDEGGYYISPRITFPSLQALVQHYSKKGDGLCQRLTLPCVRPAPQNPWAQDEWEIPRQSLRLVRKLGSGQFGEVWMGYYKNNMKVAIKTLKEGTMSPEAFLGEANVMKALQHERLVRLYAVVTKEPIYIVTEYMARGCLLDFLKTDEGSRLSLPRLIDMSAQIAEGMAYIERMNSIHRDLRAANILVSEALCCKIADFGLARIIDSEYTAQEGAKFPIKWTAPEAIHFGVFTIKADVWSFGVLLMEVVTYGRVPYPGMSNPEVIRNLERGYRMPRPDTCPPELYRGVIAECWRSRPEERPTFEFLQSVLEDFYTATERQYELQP

[22] = biological target: Activin receptor type-1-like (Homo sapiens) (UniProt P37023); assay: Inhibition of ACVRL1 at 3 uM

Measured: inhibition

Sequence of Wee1-like protein kinase 2 (Homo sapiens) (P0C1S8 whole entry, looked up): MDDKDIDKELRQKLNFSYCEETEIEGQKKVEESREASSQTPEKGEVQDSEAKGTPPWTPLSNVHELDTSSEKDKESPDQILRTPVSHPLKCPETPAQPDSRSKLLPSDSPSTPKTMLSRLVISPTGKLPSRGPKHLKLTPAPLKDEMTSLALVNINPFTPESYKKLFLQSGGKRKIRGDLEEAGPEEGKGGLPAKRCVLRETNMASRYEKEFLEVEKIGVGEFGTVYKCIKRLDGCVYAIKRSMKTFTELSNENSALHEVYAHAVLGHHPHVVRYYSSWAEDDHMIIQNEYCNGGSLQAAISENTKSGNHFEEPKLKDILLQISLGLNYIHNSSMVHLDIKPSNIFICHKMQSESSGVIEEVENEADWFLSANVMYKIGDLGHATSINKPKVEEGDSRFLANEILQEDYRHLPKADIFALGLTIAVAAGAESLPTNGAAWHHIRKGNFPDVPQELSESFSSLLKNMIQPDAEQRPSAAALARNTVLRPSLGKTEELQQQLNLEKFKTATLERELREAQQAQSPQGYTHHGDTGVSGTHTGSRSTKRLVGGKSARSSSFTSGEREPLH

CN(C)CCOc1cc(-c2cn[nH]c2)ccc1NC(=O)C1COc2ccccc2O1 (configuration not stated) [SR-3677]
-1%: [10]
-3%: [13]
53%: [9]
0%: [12] | [15]
< 10%: all other assays above
